Results collected from several papers.
Each line is one published result; the experiments were not run side by side.

SMILES | system | conditions | concentration
COc1ccc2c(=O)n(C)c(-c3ccccc3)nc2c1 | male Sprague-Dawley rat, lung | oral, 30 mg/kg, 30 min | 2.5 ng/mL
Cc1noc(C)c1Cn1cc(N2C(=O)N(Cc3cccc(O)c3)C(C)(C)C2=O)cn1 | male Sprague-Dawley rat, plasma | oral, 100 mg/kg, 24 h, single dose | 0 ng/mL
COc1nc(-c2cc(C)c(N[C@@H](C)c3cc(F)cc(F)c3)nn2)ccc1-n1cnc(C)c1 | male Sprague-Dawley rat, CSF | oral, 5 mg/kg, 4 h, multiple doses, once daily | 15.3 ng/mL
CCOC(=O)[C@@]12C[C@@H]1[C@@H](n1ccc3c(NC)nc(C#Cc4ccc(Cl)s4)nc31)[C@H](O)[C@@H]2O | male Sprague-Dawley rat, plasma | oral, 3 mg/kg, 30 min | 48.4 ng/mL
NC(=O)C(c1ccccc1)(c1ccc(F)cc1)c1ccc(F)cc1 | female Lewis rat, brain | intraperitoneal, 50 mg/kg, 1 h, single dose | 43 µM
COc1cccc(-c2n[nH]c(SCc3ccccn3)n2)c1OC | male Sprague-Dawley rat, plasma | oral, 30 mg/kg, 2 h, single dose | 9750 ng/mL
Cc1ccc(-c2cc(C(F)(F)F)nn2-c2ccc(S(N)(=O)=O)cc2)cc1 | male Sprague-Dawley rat, blood | oral, 20 mg/kg, 4 h | 6.36 µM
Cc1noc(C)c1Cn1cc(N2C(=O)CN(Cc3cccc(O)c3)C2=O)cn1 | male Sprague-Dawley rat, plasma | oral, 100 mg/kg, 4 h | 42.5 ng/mL
CCc1cc(-c2noc(-c3cc(OC)nc(C4CCCC4)c3)n2)cc(C)c1OC[C@@H](O)CO | Wistar rat, plasma | oral, 3 mg/kg, 3 h, single dose | 235 ng/mL
